Results on seven compounds are retold here after ChEMBL document CHEMBL2390929, “New nitric oxide donating 1,2,4-triazole/oxime hybrids: synthesis, investigation of anti-inflammatory, ulceroginic liability and antiproliferative activities” (Bioorg Med Chem, 2013).

One data set has as its system KM12. Description: Cytotoxicity against human KM12 cells assessed as cell growth at 10^-5 M after 48 hrs by SRB assay. As to conditions: KM12, 48 h, read-out: Activity. It counts as functional. In a few lines:
(§1)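 NCI 60-cell-line primary one-dose screen across nine tumour subpanels. Compound added at a single concentration of 10^-5 M and cultures incubated 48 h. Endpoint was sulforhodamine B protein staining read spectrophotometrically, with growth expressed as percent of untreated control cells.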

Another data set deals with TK-10. Description: Cytotoxicity against human TK10 cells assessed as cell growth at 10^-5 M after 48 hrs by SRB assay. The format is functional. As to conditions: TK-10, 48 h, read-out: Activity. In a few lines: (§2)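 NCI-60 one-dose screen across nine tumour subpanels. Each agent added once at 10^-5 M, cultures incubated 48 h. Endpoint is sulforhodamine B protein staining read spectrophotometrically. Output is percent growth of treated cells relative to untreated controls.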
For orientation: Sulforhodamine B stains cellular protein and so reports cell mass.

The test system of the next data set is SNB-75. Description: Cytotoxicity against human SNB75 cells assessed as cell growth at 10^-5 M after 48 hrs by SRB assay. It counts as functional. As to conditions: SNB-75, 48 h, read-out: Activity. In a few lines: as §2
A further data set relates to M14. Description: Cytotoxicity against human M14 cells assessed as cell growth at 10^-5 M after 48 hrs by SRB assay. Particulars: M14, 48 h, read-out: Activity. The format is functional. The essentials: as §1
Another data set concerns HCT-15. Description: Cytotoxicity against human HCT15 cells assessed as cell growth at 10^-5 M after 48 hrs by SRB assay. It counts as functional. Particulars: HCT-15, 48 h, read-out: Activity. In a few lines: as §1
The next data set has as its system UO-31. Description: Cytotoxicity against human UO31 cells assessed as cell growth at 10^-5 M after 48 hrs by SRB assay. It counts as functional. As to conditions: UO-31, 48 h, read-out: Activity. In a few lines: as §2
The next data set has as its system MCF7. Description: Cytotoxicity against human MCF7 cells assessed as cell growth at 10^-5 M after 48 hrs by SRB assay. It counts as functional. As to conditions: MCF7, 48 h, read-out: Activity. The essentials:
as §1

A further data set has as its system Rattus norvegicus. Description: Gastrointestinal toxicity in albino rat assessed as histopathological analysis at 0.28 mmol/kg, po using haematoxylin and eosin staining by light microscopic analysis. It counts as organism-based. Particulars: in vivo. The essentials: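 Adult male albino rats (120–140 g, Minia University), groups of four, fasted 24 h with water allowed. Oral dose 0.28 mmol/kg suspended in 0.5% aqueous CMC; vehicle-only controls. Gastric sections dewaxed, stained with haematoxylin 5–7 min, differentiated in 1% HCl/70% alcohol, counterstained with 1% eosin 10 min. Cleared in xylene, mounted, examined by light microscopy at ×400.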

The next data set deals with NCI-H322M. Description: Cytotoxicity against human NCI-H322M cells assessed as cell growth at 10^-5 M after 48 hrs by SRB assay. It counts as functional. As to conditions: read-out: Activity. The essentials:
as §1

For the next data set, the system named is RXF 393. Description: Cytotoxicity against human RXF393 cells assessed as cell growth at 10^-5 M after 48 hrs by SRB assay. It counts as functional. Particulars: RXF 393, 48 h, read-out: Activity. In a few lines: as §1
Another data set deals with CCRF-CEM. Description: Cytotoxicity against human CCRF-CEM cells assessed as cell growth at 10^-5 M after 48 hrs by SRB assay. The format is functional. As to conditions: read-out: Activity. In a few lines: as §1
The test system of a further data set is SF-295. Description: Cytotoxicity against human SF295 cells assessed as cell growth at 10^-5 M after 48 hrs by SRB assay. The format is functional. Particulars: SF-295, 48 h, read-out: Activity. In a few lines:
as §1

Data set [1] can be described thus: Cytotoxicity against human EKVX cells assessed as cell growth at 10^-5 M after 48 hrs by SRB assay. Particulars: read-out: Activity. It counts as functional. In a few lines:
as §1

A short description of data set [2]: Induction of nitric oxide release in phosphate buffer at pH 7.4 at 0.1 mM after 5 hrs by Griess method in presence of 0.5 mM of N-acetylcysteine. The format is physicochemical. As to conditions: pH 7.4, 5 h, 100 µM. In a few lines:
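Compound in DMF diluted to final 10^-4 M in 1:1 50 mM phosphate buffer pH 7.4/MeOH with 5×10^-4 M N-acetylcysteine, 37 °C. Aliquot mixed with Griess reagent, 10 min at room temperature, A546 read. Nitrite quantified against sodium nitrite standards (10–80 nmol/mL); NO expressed as mol/mol. n = 4 reaction mixtures per compound.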

For `CCn1c(SC/C(=N/O)c2ccccc2)nnc1-c1ccc(OC)c(OC)c1`, the growth at 10 µM in the data set on KM12 stood at 100%; in the data set with TK-10 it was 106%; in the data set with SNB-75, 90.3%; in the data set with M14 it was 126%; with HCT-15 it was 105%; in the data set with UO-31, 85.4%. Moreover, the growth at 10 µM in the data set with MCF7 came out at 118%; in the data set with NCI-H322M it was 99.4%; in the data set on RXF 393, 114%; in the data set with CCRF-CEM, 98%; in the data set with SF-295, 146%; in data set [1], 102%. For the same compound, the results for the Activity entry (in the data set with Rattus norvegicus; in data set [2]) were “Non-toxic” and 0.25 mol/mol, respectively.

For `O/N=C(/CSc1nnc(-c2ccccc2)n1-c1ccccc1)c1ccccc1`, the growth at 10 µM in the data set on KM12 was 97.5%; in the data set with SNB-75 it was 115%; with M14 it was 103%; with HCT-15, 101%; in the data set with UO-31, 77.4%; in the data set with MCF7 it was 129%. The growth at 10 µM in the data set with RXF 393 was found to be 108%; in the data set on CCRF-CEM, 91%; in the data set on SF-295, 88%; in data set [1] it was 95.4%. Further, the Activity in data set [2] is 0.15 mol/mol.

Regarding `COc1ccc(-c2nnc(SC/C(=N/O)c3ccccc3)n2-c2ccccc2)cc1`, the growth at 10 µM worked out at 112% in the data set with KM12; 113% in the data set on TK-10; 103% with SNB-75; 106% in the data set on M14; 95.1% with HCT-15; 87.1% in the data set on UO-31. Also, the growth at 10 µM with MCF7 is 104%; in the data set on NCI-H322M it was 102%; with RXF 393 it was 108%; in the data set on CCRF-CEM, 83.5%; with SF-295, 89.5%; in data set [1] it was 102%. Moreover, the Activity in data set [2] was found to be 0.15 mol/mol.

Regarding `COc1ccc(-c2nnc(SC/C(=N/O)c3ccccc3)n2-c2ccccc2)cc1OC`, the growth at 10 µM with KM12 turned out to be 99.8%; in the data set with TK-10 it was 123%; with SNB-75, 91.4%; in the data set with M14, 98.9%; in the data set with HCT-15 it was 98.3%; in the data set with UO-31, 80.1%. Further, the growth at 10 µM was determined as 100% with MCF7; 103% in the data set on NCI-H322M; 102% with RXF 393; 84.4% with CCRF-CEM; 101% in data set [1]. Moreover, in [2], the Activity is 0.23 mol/mol.

As to `COc1cc(-c2nnc(SC/C(=N/O)c3ccccc3)n2-c2ccccc2)cc(OC)c1OC`, the growth at 10 µM in the data set on KM12 came out at 108%; in the data set with TK-10 it was 116%; with SNB-75 it was 84.5%; with M14 it was 108%; in the data set with HCT-15 it was 99.1%; in the data set on UO-31, 69.5%. For the same compound, the growth at 10 µM in the data set on MCF7 stood at 101%; in the data set on NCI-H322M it was 104%; in the data set on RXF 393 it was 105%; in the data set with CCRF-CEM, 88.5%; in the data set on SF-295, 93.1%; in [1] it was 97.9%. Also, in data set [2], the Activity amounted to 0.16 mol/mol.

With `C=CCn1c(SC/C(=N\O)c2ccccc2)nnc1-c1ccc(OC)c(OC)c1`, the growth at 10 µM in the data set with KM12 worked out at 106%; in the data set with TK-10, 112%; with SNB-75, 86.9%; in the data set on M14, 123%; in the data set on HCT-15, 99%; in the data set with UO-31, 77.9%. Also, the growth at 10 µM is 105% in the data set with MCF7; 96.6% with NCI-H322M; 117% with RXF 393; 98.3% in the data set with CCRF-CEM; 104% in the data set on SF-295; 101% in [1]. Besides, the Activity in data set [2] turned out to be 0.24 mol/mol.

Regarding `CCn1c(SC/C(=N/O)c2ccccc2)nnc1-c1ccccc1`, the growth at 10 µM came to 110% in the data set on KM12; 87.8% in the data set on SNB-75; 109% in the data set with M14; 101% in the data set with HCT-15; 91.5% in the data set with UO-31; 112% in the data set on MCF7. The growth at 10 µM worked out at 117% with RXF 393, 88.9% with CCRF-CEM, 109% in the data set with SF-295 and 90.6% in [1]. Besides, the Activity in data set [2] turned out to be 0.14 mol/mol.
